ChEMBL document CHEMBL1148203, “Briarane diterpenes from two species of octocorals, Ellisella sp. and Pteroeides sp” (J Nat Prod, 2004)
Calls of active or inactive are those of the source. The rule behind the calls is not given here.

Legend:
Assay type in all cases: functional, cell-based
[1] = test system: KB-C2; assay: Reversal of multidrug resistance in human KB-C2 cells after 72 hrs by MTT assay
Outline: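 KB-C2 MDR line (selected from KB-3-1, kept in 2 µg/mL colchicine), RPMI 1640 with 10% newborn calf serum; 10 000 cells/well, 24 h preincubation at 37 °C, 5% CO2; colchicine plus sample added for 48 h; MTT 3 h, formazan in DMSO, absorbance 540 nm gives % growth inhibition; cytotoxicity checked in parental KB-3-1.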

[2] = test system: KB-CV60; assay: Reversal of multidrug resistance in human KB-CV60 cells after 72 hrs by MTT assay
Outline: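 KB-CV60 MDR line (selected from KB-3-1, kept in 1 µg/mL cepharanthine and 60 ng/mL vincristine), RPMI 1640 with 10% newborn calf serum; 10 000 cells/well, 24 h preincubation at 37 °C, 5% CO2; anticancer agent plus sample for 48 h; MTT 3 h, formazan in DMSO, A540 gives % growth inhibition.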

[3] = test system: NBT2; assay: Induction of multinuclei formation in rat NBT2 cells assessed as inhibition of cytokinesis at 0.5 to 2 ug/mL after 72 hrs
Outline: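 Rat bladder epithelial NBT-II cells in modified Eagle's medium with 10% heat-inactivated FBS, streptomycin, amphotericin B and glutamic acid; exposed to graded briarane concentrations at 37 °C for 72 h; multinucleation scored by microscopy at 48 and 72 h.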

## CCC(=O)O[C@@H]1C[C@H](OC(C)=O)[C@]2(C)[C@H](OC(C)=O)/C=C\C(CCl)=C/[C@@H]3OC(=O)[C@H](C)[C@@]3(O)[C@@H](OC(C)=O)[C@H]2[C@]1(C)O
[1]
  Activity: inactive
[2]
  Activity: inactive

## C=C1[C@H](Cl)[C@@H]2OC(=O)[C@H](C)[C@]23O[C@@]1(O)C[C@H](OC(C)=O)[C@]1(C)[C@H]([C@@H](C)[C@H](OC(=O)c2ccccc2)C[C@@H]1OC(C)=O)[C@@H]3OC(C)=O
[1]
  Activity: Active
[2]
  Activity: Active

## C=C1/C=C\[C@@H](OC(C)=O)[C@@]2(C)C=C[C@@H](OC(C)=O)[C@](O)(COC(C)=O)[C@@H]2[C@H](OC(C)=O)[C@]2(O)[C@@H](C)C(=O)O[C@H]2[C@H]1Cl
[3]
  Activity: Active

## C=C1/C=C/[C@H](OC(C)=O)[C@@]2(C)[C@@H](OC(C)=O)C[C@H]3O[C@@]3(C)[C@@H]2[C@H](OC(C)=O)[C@]2(O)[C@@H](C)C(=O)O[C@H]2[C@H]1Cl
[1]
  Activity: inactive
[2]
  Activity: inactive

## C=C1CC[C@@H](OC(C)=O)[C@@]2(C)[C@@H](OC(C)=O)CC[C@@]3(CO3)[C@@H]2[C@H](OC(C)=O)[C@]2(O)[C@@H](C)C(=O)O[C@H]2[C@H]1Cl
[3]
  Activity: Active

## CC(=O)OCC1=C/[C@@H]2OC(=O)[C@H](C)[C@@]2(O)[C@@H](OC(C)=O)[C@H]2[C@]3(C)O[C@@H]3C[C@H](OC(C)=O)[C@]2(C)[C@@H](OC(C)=O)\C=C\1
[1]
  Activity: inactive
[2]
  Activity: inactive
